Measured values gathered from unrelated publications.
Protocols differ between the studies behind these lines.
Target: Tyrosine-protein kinase Srms (SRMS, Homo sapiens, UniProt Q9H3Y6)

For CN1CC(Oc2cnc(C#N)cc2-c2ccn3nc(NC(=O)C4CC4)cc3c2)C1, the inhibition was 4% (enzyme activity; inhibitor; 1 µM).
O=C1NC(=O)c2cc(Nc3ccc(F)cc3)c(Nc3ccc(F)cc3)cc21 has a remaining signal of 95.5% (cell-free assay; 0.5 µM).
FC(F)(F)c1ccc2c(c1)nc(-c1cccnc1)n2C1CC1 has a remaining binding of 95% (cell-free assay; competition with immobilised ligand; 1 µM).
The remaining signal of O=C1Nc2ccc(Cl)cc2C1=Cc1cc(Cl)c(O)c(Cl)c1 is reported as 86.3% (cell-free assay; 0.5 µM).
Cc1sc(C(=O)NC2COC2)cc1-n1cc(NC(=O)Nc2c(F)cccc2Cl)cn1 has a remaining activity of 104% (enzyme activity; inhibitor; 10 µM).
The remaining binding of Cc1cc(-n2nc(Cc3cc(F)cc(C(F)(F)F)c3)nc2C)ccc1C(N)=O is reported as 98% (cell-free assay; competition with immobilised ligand; 1 µM).
For COc1cc2ncnc(Nc3ccc(Oc4ccccc4)c(C)c3C)c2cc1OC, the inhibition was 24% (enzyme activity; inhibitor; 1 µM).
CNCc1ccccc1-c1csc([C@H](C)Nc2nc(C)nc3cc(OC)c(OC)cc23)c1 has a remaining binding of 88% (cell-free assay; competition with immobilised ligand; 1 µM).
CC(C)(C)c1nc(-c2cccc(NS(=O)(=O)c3c(F)cccc3F)c2F)c(-c2ccnc(N)n2)s1 has a remaining activity of 10% (enzyme activity; inhibitor; radiometric; 1 µM).
For O=C(Nc1cnn(-c2csc(C(=O)NC3COC3)c2)c1)Nc1ccccc1Cl, the remaining activity was 99.8% (enzyme activity; inhibitor; 5 µM).
For CC/C(=N\NC(=O)NCc1cccc(O)c1)c1ccc(O)c(C)c1O, the inhibition was 1.1% (enzyme activity; inhibitor; 0.1 µM).
With O=C(NC[C@@H]1[C@H]2CN(C(=O)OCc3cc(C(F)(F)F)cc(C(F)(F)F)c3)C[C@@H]12)c1ccc2[nH]nnc2c1 the remaining binding was 83% (cell-free assay; competition with immobilised ligand; 1 µM).
With Cc1ccc(C(=O)Nc2ccc(CN3CCN(C)CC3)c(C(F)(F)F)c2)cc1C#Cc1cnc2cccnn12 the remaining activity was 40% (enzyme activity; inhibitor; 23.5 nM).
